Most compounds without a hit are left out; they make up all but 1.3% or so of the library.
AF4-AF9 inh: blocks AF4 peptide binding to human AF9; P42568; AlphaScreen, biotin-AF4 peptide binding to FLAG-AF9; AID 651704; actives 0.47% (n = 350,000); inhibition, % at 10 µM;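 active = every replicate reaching a set inhibition limit, whatever the replicate mean, cut at about 25% in these data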;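 also: 0% = plate neutral control median and 100% = total signal loss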
PDI turbidity: PDI (human) enzyme inhibition; actives 0.052% (n = 350,000); inhibition, % at 10 µM; P07237; PDI insulin aggregation turbidity, A650, 90 min;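 active = mean inhibition across replicates of 30% or more, whatever share of single replicates reach that level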
SIRT5 inh: inhibitors of human sirtuin-5 desuccinylase. inhibition, % at 15 µM. AID 652115. Purified SirT5, succinyl-peptide AMC, trypsin-coupled fluorescence. actives 1.1% (n = 330,000). Q9NXA8; in the data active = inhibition above about 15%
Target sequence (Q9NXA8 whole entry, looked up): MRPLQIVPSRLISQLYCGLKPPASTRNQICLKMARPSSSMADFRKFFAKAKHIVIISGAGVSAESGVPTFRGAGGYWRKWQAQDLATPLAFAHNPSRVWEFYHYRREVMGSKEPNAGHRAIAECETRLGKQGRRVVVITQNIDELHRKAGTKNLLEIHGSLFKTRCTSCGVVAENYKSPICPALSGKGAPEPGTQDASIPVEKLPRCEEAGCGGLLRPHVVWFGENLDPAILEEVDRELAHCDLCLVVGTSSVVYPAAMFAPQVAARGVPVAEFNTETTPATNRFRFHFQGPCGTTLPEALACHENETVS
ERp5 inh: ERp5 (human) disulfide isomerase inhibition | ERp5 insulin aggregation, absorbance 650 nm, 90 min | inhibition, % at 9.99 µM | AID 651711 | Q15084 | actives 0.05% (n = 350,000);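 active = mean replicate inhibition above about 25%, with every replicate also reaching it, limit read from the data, passing the limit was not always enough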
FN deposition inh: fibronectin deposition inhibition. AH1F fibroblasts, Alexa488-fibronectin deposition fluorescence, overnight. inhibition, % at 12.6 µM. actives 0.086% (n = 350,000). AID 743247;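 active = mean inhibition across replicates of 30% or more, regardless of how many single replicates reach that level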;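 also: positive control wells lacked labelled fibronectin entirely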
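Assay system: AH1F fibroblast monolayer, labelled fibronectin deposition. Amount: 10000 cells per well. Also added: labelled fibronectin 24 nM. Compound: single-point pinned compound. Incubation: cell attachment 1 h, compound and FN exposure overnight. Detection: fluorescence after three HBSS washes, excitation 485 nm, emission 525 nm. Read-out: inhibition of fibronectin deposition signal.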
Active calls of the source: *; . = not tested or not shown.

SMILES	AF4-AF9 inh	PDI turbidity	SIRT5 inh	ERp5 inh	FN deposition inh
CC(=O)N1[C@H](CO)[C@H](c2ccc(-c3ccncc3)cc2)[C@@H]1CNC(=O)CC1CC1	-1.7	.	22.5*	-0.4	-16.6
Oc1ccc(COCc2ccccc2)c2cccnc12	65.9*	3.8	.	.	3.0
Cc1nn(-c2ccccc2)c(Cl)c1C(=O)OC(C)C(=O)Nc1ccc2c(c1)OCO2 (stereo unspecified)	.	5.5	.	.	-5.6
Cc1cccc(-c2noc(CN(C)C(=O)c3ccoc3C)n2)c1	-0.4	0.2	-6.7	2.0	1.5
Cc1ccc(S(=O)(=O)Nc2ccc3c(c2)C(=O)N([C@@H](C)CO)C[C@@H](C)[C@@H](CN(C)S(=O)(=O)c2ccc(Cl)cc2)O3)cc1	4.0	.	19.8*	1.2	.
COc1ccc2c3c(n(C)c2c1)[C@H](CO)N(C(=O)C1CC1)CC31CN(Cc2ccccc2OC)C1	28.5*	.	2.3	-4.6	0.0
COc1cccc(S(=O)(=O)N(C)C[C@@H]2Oc3cc(C4=CCCC4)ccc3S(=O)(=O)N([C@H](C)CO)C[C@H]2C)c1	0.3	.	23.0*	0.5	-19.8
S=c1[nH]nc(NC2CCCCC2)s1	2.1	-3.2	.	0.9	2.7
CN(C)S(=O)(=O)Oc1ccsc1C(=O)Nc1ccccc1Cl	.	0.3	.	.	0.2
O=C(NC1CCC1)[C@@H]1[C@@H](CO)[C@@H]2Cn3c(ccc(C4=CCCCC4)c3=O)[C@@H]2N1C(=O)C1CCOCC1	2.2	.	-12.9	5.2	.
COC(=O)c1ccc2nc(-c3ccc(C)cc3)c(Cc3ccccc3)n2c1	-2.5	.	24.0*	-15.6	-0.1
O=C1Nc2ccccc2C(=O)N2C[C@@H](O)C[C@H]12	49.0*	0.9	-3.5	6.3	-7.6
O=C(C[C@@H]1CC[C@@H]2[C@H](COC[C@H](O)CN2Cc2ccc3c(c2)OCO3)O1)Nc1ccc(-c2ccccc2)cc1	0.2	.	15.2*	-3.7	3.7
CCc1noc(C)c1C(=O)Nc1nc(-c2ccc(F)cc2)c(C)s1	-2.4	9.6	1.2	3.1	-2.0
COc1ccc(S(=O)(=O)Nc2ccc3c(c2)C(=O)N([C@@H](C)CO)C[C@@H](C)[C@@H](CN(C)S(=O)(=O)c2ccc(Cl)cc2)OCCCC[C@H](C)O3)cc1	-2.1	.	20.7*	-4.0	3.6
C[C@H](CO)N1C[C@H](C)[C@H](CN(C)S(=O)(=O)c2ccc(Cl)cc2)OCCCC[C@H](C)Oc2ccc(NS(=O)(=O)c3ccc(F)cc3)cc2C1=O	-2.7	.	22.6*	0.1	0.7
C[C@@H]1CN([C@H](C)CO)C(=O)c2cc(NC(=O)Nc3ccc(C(F)(F)F)cc3)ccc2O[C@@H]1CN(C)S(=O)(=O)c1ccc(F)cc1	1.4	.	6.8	29.5*	.
CC1CC(C)CN(CCOCCSc2ccccc2)C1 (stereo unspecified)	-1.8	3.4	-3.7	1.0	-5.5
CCc1csc(CCNC(=O)C2CCC(=O)N(CCc3cccc(F)c3)C2)n1 (stereo unspecified)	-1.3	7.5	0.2	28.3*	8.6
CCOc1cc(-c2sc(Nc3ccccc3)n[n+]2C)ccc1OC	-5.5	-0.5	.	-0.9	-11.2
CC1CN(S(=O)(=O)c2ccc(CN3C(=O)c4cccnc4C3=O)cc2)c2ccccc2O1 (stereo unspecified)	-1.4	1.1	-0.4	-14.8	4.4
O=C(O)C[C@@H]1C[C@H]2c3cc(NC(=O)Cc4ccncc4)ccc3O[C@H]2[C@@H](CO)O1	-0.7	.	-1.0	11.3	5.8
O=C(NC[C@@H]1[C@@H](c2ccccc2)[C@@H](CO)N1C(=O)Cc1cccnc1)C1CC1	-1.5	.	17.0*	-4.8	1.4
CC(C)C[C@H]1CNC(=S)N1CC1CCCN1C[C@H](CC(C)C)N1C[C@H](CC(C)C)N(CC2CCCCCC2)C1=S (stereo partly specified)	2.6	-1.1	.	-1.6	-1.9
O=S(=O)(N[C@@H]1CC[C@@H](CCn2cc(-c3cccnc3)nn2)O[C@H]1CO)c1ccccc1	-0.5	.	16.3*	8.5	.
SMILES	AF4-AF9 inh	PDI turbidity	SIRT5 inh	ERp5 inh	FN deposition inh
CC(=O)Nc1cccc(NC(=O)c2cccc3cccnc23)c1	2.1	1.3	15.1*	-1.8	-1.0
CCN(CC)C(=O)CSc1nnc([C@H](Cc2c[nH]c3ccccc23)NC(=O)OC(C)(C)C)o1	.	55.7*	.	.	2.5
N#Cc1ccc(-c2csc(NC3=NCCCCC3)n2)cc1	-0.3	0.4	-0.9	3.6	-2.6
CCC(C)(C)c1ccc(OCCCC[n+]2ccccc2)c(C(C)(C)CC)c1	30.1*	23.3	1.8	-6.6	.
Oc1ccccc1/C=N/N1CCN(c2ccccn2)CC1	2.7	-1.2	-4.5	-7.7	-5.0
C[C@H](O)C#Cc1ccc2c(c1)O[C@H](CN(C)Cc1ccc(-c3ccccc3)cc1)[C@H](C)CN([C@H](C)CO)S2(=O)=O	6.3	.	31.8*	-4.4	.
O=C(c1cccnc1)N1CC(=O)N2[C@H](C1)[C@H](c1ccc(/C=C/c3ccccc3)cc1)[C@@H]2CO	36.8*	.	4.7	-0.3	.
Cc1ccc(Cc2c(-c3ccc(F)cc3)nc3cc(C)ccn23)cc1	2.7	-2.5	15.5*	2.2	-5.5
O=S(=O)(c1cccs1)N1CCCCN2[C@H](CO)[C@H](c3ccc(C4=CCCCC4)cc3)[C@@H]2C1	-5.1	.	18.3*	-1.6	.
Cn1cc(CN(CCO)Cc2cccs2)c(-c2cccc(Cl)c2)n1	3.9	-6.2	-3.5	-0.5	1.4
O=C(CN1C(=O)c2cccc3cccc1c23)N1CCN(c2cccc(Cl)c2)CC1	.	-1.4	.	.	.
O=C(O)c1ccc(Nc2cc(Cl)c3nonc3c2[N+](=O)[O-])cc1	-5.6	13.7	2.2	-2.1	14.0
Cc1ccc(S(=O)(=O)N(C)C[C@@H]2Oc3ccc(NC(=O)Nc4c(C)noc4C)cc3C(=O)N([C@H](C)CO)C[C@@H]2C)cc1	-13.8	.	15.6*	-1.2	.
Cc1ccc(C)c(N(C(=O)c2csnn2)C(C(=O)NC2CCCCC2)c2cccnc2)c1 (stereo unspecified)	8.2	-11.8	-3.7	-3.5	3.3
CC(C)NC(=O)c1ccc2c3n(nc2c1)-c1ccc(Cl)cc1CO3	-1.9	-1.8	-3.8	5.6	0.7
O=C(O)CCC(=O)Nc1ccc(-c2nc3ccc(C(=O)c4ccccc4)cc3[nH]2)cc1	0.1	-43.1	34.0*	4.1	6.0
COc1ccc(-c2nc(CN3CCN(c4cc(C)nc(C)c4)CC3)c(C)o2)c2ccccc12	25.7*	8.7	-14.8	1.6	4.8
